Screening data deposited in PubChem by several laboratories.
A1 inh – caspase 3/7 activation in MEF A1-2A-BIM cells, primary screen, A1 inhibitor project, cell-based, luminescence, HTS | caspase activation, % (test concentration not listed) | 330,000 compounds, 0.066% hits | Caspase-Glo 3/7 luminescence, 3 h; percent of clofoctol response, vehicle zero;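 active = over half of replicate activation scores above 10%, or exactly half above 10 with the replicate mean above 10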
MC4R antagonist – MC4R antagonists of cAMP signaling, primary screen, cell-based, TR-FRET, antagonist arm of biased-ligand search | Melanocortin receptor 4 (Homo sapiens), P32245 | AID 540295, 2011 | inhibition, % at 6.5 µM | MC4R-expressing cells, MTII-stimulated cAMP, LANCE TR-FRET | 360,000 compounds, 0.48% hits;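 active = inhibition above its plate's cutoff, the mean of tested wells on that plate plus 3 SD, cut at about 29% in these data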
Target sequence (P32245 whole entry, looked up): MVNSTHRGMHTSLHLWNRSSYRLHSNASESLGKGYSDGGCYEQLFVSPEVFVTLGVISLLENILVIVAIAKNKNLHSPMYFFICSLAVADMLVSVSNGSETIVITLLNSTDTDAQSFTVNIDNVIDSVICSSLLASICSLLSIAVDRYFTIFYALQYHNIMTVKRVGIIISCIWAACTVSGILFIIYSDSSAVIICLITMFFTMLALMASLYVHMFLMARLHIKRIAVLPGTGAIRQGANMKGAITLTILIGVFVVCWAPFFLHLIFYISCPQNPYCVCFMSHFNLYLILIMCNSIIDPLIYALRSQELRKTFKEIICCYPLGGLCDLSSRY
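System: U2OS cells stably expressing human melanocortin 4 receptor (MC4R). Reagent: Melanotan II challenge after compound preincubation. Doses: 6.5 µM. Times: 30-min compound, 1-h challenge, 1-h detection, room temperature. Measured by: TR-FRET with Eu-cAMP and labeled anti-cAMP, 671 nm. Replicates: singlicate.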
UPR XBP1 act – activators of adaptive XBP1 UPR arm, primary screen, cell-based, CHO-XBP1 luciferase reporter, luminescence, uHTS. IRE1-XBP1 UPR activation; percent of tunicamycin response, DMSO as zero. activation, % at 20 µM. 330,000 compounds, 0.33% hits;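 active = versus positive control, 20 µM dose yields 30% or more activation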
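assay system = CHO-XBP1 luciferase reporter cells | amount = 1000 cells/well | buffer or medium = F12 plus 10% FBS | compound dosing = single point, 20 µM final compound, 1% DMSO | incubation = 16-18 h cell attachment at 37 °C, then 6 h compound exposure | detection = Steady-Glo luminescence read | controls = tunicamycin 10 µg/mL and vehicle-only wells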
CHOP UPR activ – activators of apoptotic CHOP UPR arm, primary screen, cell-based, CHO-CHOP luciferase reporter, luminescence, uHTS; UPR activation; percent of tunicamycin response over DMSO baseline; activation, % at 10 µM; 330,000 compounds, 0.34% hits;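 active = at 10 µM dose, activation of 40% or more, normalized to positive control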
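Dosing – one dose, 10 µM in 0.5% DMSO · System – CHO-CHOP cells, stable luciferase reporter of PERK-eIF2a-CHOP signalling · Input – 500 cells/well · Control set – tunicamycin 10 µg/mL final as positive, DMSO-only wells as negative · Timing – 6 h compound treatment, 37 °C · Measure – % activation vs tunicamycin · Technique – luminescence read with Steady-Glo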
MC4R ag barr – MC4R agonists recruiting beta-arrestin, primary screen, cell-based, luminescence, agonist arm of biased-ligand search; 360,000 compounds, 0.98% hits; U2OS MC4R beta-arrestin complementation; percent of melanotan II response, DMSO zero; Melanocortin receptor 4 (Homo sapiens), P32245; activation, % at 8.9 µM;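 active = activation above a per-plate cutoff, the mean activation of sample wells on that plate plus 3 SD, cut at about 8% in these data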
UPR CHOP confirm – activators of apoptotic CHOP UPR arm, confirmation, cell-based, CHO-CHOP luciferase reporter, single concentration; 1,000 compounds, 64% hits; shares compounds with CHOP UPR activ; CHO-CHOP cells, CHOP-luciferase reporter luminescence; percent of tunicamycin response, DMSO as zero; activation, % at 10 µM; in the data active = activation above about 33%
UPR XBP1 confirm – IRE1-XBP1 UPR arm activators, confirmation, cell-based, CHO-XBP1 luciferase reporter, luminescence, single concentration; 1,000 compounds, 63% hits; shares compounds with UPR XBP1 act; activation, % at 20 µM; AID 485299, 2010;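 active = reporter signal at least 30% of the positive control's activation in two or more of four replicate wells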
MC4R barr conf – MC4R beta-arrestin agonists, retest, confirmation, cell-based, luminescence, U2OS; shares compounds with MC4R ag barr; 2,400 compounds, 31% hits; activation, % at 8.9 µM; U2OS MC4R beta-arrestin recruitment; scaled DMSO 0%, Melanotan II 100%; AID 602192, 2012;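 active = mean activation across replicates above the hit cutoff set in the earlier primary screen, cut at about 8% in these data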
MOR-DOR barr ag – agonists of MOR-DOR heterodimerization, counter-screen for MC4R biased agonist project, cell-based, luminescence | AID 602194, 2012 | activation, % at 9.2 µM | 2,400 compounds, 5.8% hits | U2OS PathHunter beta-arrestin, beta-gal luminescence; percent of deltorphin B response, DMSO zero | shares compounds with MC4R ag barr;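 active = mean activation across replicates exceeds the hit threshold derived in the earlier primary screen, cut at about 18% in these data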
Of the large screens only hits and unclear results are named; the others gave an inactive call (follow-up assays come after a bar, where shown). In the library only some 2% were active in any assay of this set; here they are far more common.

O=C(COC(=O)CCNS(=O)(=O)c1ccc(Cl)cc1)Nc1ccccc1OC(F)F	none (no result: A1 inh)
CCOC(=O)c1[nH]c2ccc(Cl)cc2c1NC(=O)/C=C/c1ccc2c(c1)OCO2	UPR XBP1 act 168.2, CHOP UPR activ 53.6, MC4R ag barr 37.9 | UPR CHOP confirm inactive | UPR XBP1 confirm 138.2 | MC4R barr conf inactive | MOR-DOR barr ag inactive
COC(=O)/C=C1\C(=O)N(c2nc3ccccc3s2)C(=S)N1c1ccc(F)cc1	none
Cc1cc(NC(=O)c2sccc2C)n(-c2nc3ccccc3[nH]2)n1	none
Cc1ccsc1C(=O)N1CCC1(C)C(=O)NCCC#N (centres undefined)	none (no result: A1 inh, UPR XBP1 act, CHOP UPR activ)
CCCCNC(=O)C1(C)CCCCN1C(=O)c1cc2ccccc2s1 (centres undefined)	none (no result: A1 inh, UPR XBP1 act, CHOP UPR activ)
CCOCCCNC(=O)c1ccc(Cn2c(=S)[nH]c3c([nH]c4ccc(OC)cc43)c2=O)cc1	none
O=C(N/N=C/c1ccc(Br)s1)c1ccco1	none
CC1=C(/C=C/C(C)=C/C=C/C(C)=C/C(=O)Nc2ccc(O)cc2)C(C)(C)CCC1	UPR XBP1 act 54.3, CHOP UPR activ 92.7 | UPR CHOP confirm 131.3 | UPR XBP1 confirm 54.6
O=c1/c(=C/c2ccccn2)sc2n1CN(c1ccccc1)CN=2	none
Nc1nnnn1/N=C/c1ccccc1OCc1ccc(Cl)cc1Cl	none
Cc1ccccc1-c1cnc(C(O)c2ccc(Cl)c(F)c2)[nH]1 (centres undefined)	none (no result: A1 inh, UPR XBP1 act, CHOP UPR activ)
CCOc1ccc(NC(=S)NC(=O)/C=C/c2ccc(OC)c(OC)c2)c([N+](=O)[O-])c1	A1 inh inconclusive, UPR XBP1 act 167.7, CHOP UPR activ 60.6, MC4R ag barr 17.3 | UPR CHOP confirm 48.9 | UPR XBP1 confirm 251.1 | MC4R barr conf 12.4 | MOR-DOR barr ag inactive
OC[C@@H]1CN(Cc2ccco2)C[C@H](n2cnc3c(Nc4ccccc4)ncnc32)O1	none (no result: A1 inh, UPR XBP1 act, CHOP UPR activ)
O=C(Nc1ccc2c(c1)[C@@H]1C[C@@H](CC(=O)N3CCOCC3)O[C@@H](CO)[C@@H]1O2)NC1CCCC1	none (no result: A1 inh, UPR XBP1 act, CHOP UPR activ)
COC(=O)c1ccc(N2CCN(C)CC2)c(NC(=O)c2ccc(-c3ccc(Cl)cc3)o2)c1	UPR XBP1 act 45 | UPR XBP1 confirm inactive
Brc1cc2c(cc1/C=N/Nc1nc3ccccc3s1)OCO2	UPR XBP1 act 33 | UPR XBP1 confirm 155
COc1ccc(N=c2oc3c(OC)cccc3cc2C(=O)NCc2ccco2)cc1OC	UPR XBP1 act 44.5, CHOP UPR activ 75.5 | UPR CHOP confirm 45.3 | UPR XBP1 confirm inactive
C=C1C(=O)C23C(O)C1CCC2C12COC3(O)C(O)C1C(C)(C)CCC2O (centres undefined)	none (no result: A1 inh, UPR XBP1 act, CHOP UPR activ)
N#C/C(=C\c1ccc([N+](=O)[O-])o1)C(=O)Nc1ccc(F)cc1	CHOP UPR activ 166.0, MC4R ag barr 12.2 | UPR CHOP confirm 156.4 | MC4R barr conf 13.5 | MOR-DOR barr ag inactive
COc1cccc(S(=O)(=O)Nc2ccc(C(O)(C(F)(F)F)C(F)(F)F)cc2)c1	none (no result: A1 inh, UPR XBP1 act, CHOP UPR activ)
COC(=O)c1ccc(COc2ccccc2/C=C(\C#N)C(=O)Nc2c(C)cccc2C)cc1	UPR XBP1 act 65.3, CHOP UPR activ 127.8 | UPR CHOP confirm 85.3 | UPR XBP1 confirm 65.0
Cc1ccc(F)c(S(=O)(=O)NC(=O)C2(C)CCN2C(=O)Cc2cccs2)c1 (centres undefined)	none (no result: A1 inh, UPR XBP1 act, CHOP UPR activ)
Oc1ccc(/C=N/N2CCN(C3c4ccccc4-c4ccccc43)CC2)cc1O	A1 inh 29.4, CHOP UPR activ 101.8, MC4R ag barr 27.6 | UPR CHOP confirm 52.7 | MC4R barr conf 13.1 | MOR-DOR barr ag inactive
O=C1CC(c2ccc(Cl)cc2)Oc2ccc(Cl)cc21 (centres undefined)	none (no result: A1 inh, UPR XBP1 act, CHOP UPR activ)
Oc1ccc(/C=N/Nc2cc(N3CCOCC3)nc(N3CCOCC3)n2)cc1O	UPR XBP1 act 58.7, CHOP UPR activ 267.6 | UPR CHOP confirm 100.0 | UPR XBP1 confirm 42.0
NS(=O)(=O)c1ccc(N/N=C/c2cn(-c3ccccc3)nc2-c2cccs2)c([N+](=O)[O-])c1	UPR XBP1 act 57 | UPR XBP1 confirm 62
COc1ccc(-c2cc(-c3cccs3)c(C#N)c(SCC(=O)NCc3ccco3)n2)cc1	none
COc1ccc(CC(=O)Nc2ccc(-c3noc(-c4cc(OC)c(OC)c(OC)c4)n3)cc2)cc1	none
COc1c(Cl)cc(Cl)cc1/C=N/NC(=O)c1nnn(-c2nonc2N)c1CN1CCC(C)CC1	UPR XBP1 act 68 | UPR XBP1 confirm 91
COCc1cc(C)nc(OCC(=O)N/N=C/c2ccc(-c3cc([N+](=O)[O-])ccc3Cl)o2)c1C#N	UPR XBP1 act 342.1, CHOP UPR activ 53.1 | UPR CHOP confirm 70.5 | UPR XBP1 confirm 276.9
Cc1ccc(NC2=C(Cl)C(=O)OC2OC(C)C)c(C)c1 (centres undefined)	UPR XBP1 act 36 | UPR XBP1 confirm inactive
COc1ccc(-c2c/c(=N\c3nc(-c4ccccc4)c(C)s3)c3ccccc3o2)cc1O	UPR XBP1 act 34 | UPR XBP1 confirm 39
COc1cccc(N2CCN(C(=O)c3ccc(OC)c(S(=O)(=O)NC4CC4)c3)CC2)c1	none (no result: A1 inh, UPR XBP1 act, CHOP UPR activ)
O=c1oc2cc(Oc3ccc(C(F)(F)F)cc3[N+](=O)[O-])ccc2c2c1CCC2	none
O=C(C(Br)=Cc1ccccc1)c1ccccc1	none (no result: A1 inh, UPR XBP1 act, CHOP UPR activ)
Cc1ccc(C(C)C)c(OCc2ccc(C(=O)N/N=C/c3ccc(O)c(O)c3)cc2)c1	UPR XBP1 act 85.9, CHOP UPR activ 102.2, MC4R ag barr 20.0 | UPR CHOP confirm 56.9 | UPR XBP1 confirm 54.4 | MC4R barr conf 9.0 | MOR-DOR barr ag inactive
Nc1ccc(NC(=O)c2ccccc2)c2c1C(=O)c1ccccc1C2=O	UPR XBP1 act 32 | UPR XBP1 confirm inactive
CCOc1ccc(NC(=O)/C=C/c2ccc(OC)cc2)c([N+](=O)[O-])c1	none
Cc1cccc(N2C(=O)/C(=C/c3cccnc3)SC2=S)c1	none
O=C(C[n+]1ccc(-c2cc(C(=O)Nc3cccc(C(F)(F)F)c3)c3ccccc3n2)cc1)c1cccc([N+](=O)[O-])c1	UPR XBP1 act 106 | UPR XBP1 confirm 91
NS(=O)(=O)c1ccc(CNS(=O)(=O)c2ccc(Cl)nc2)cc1	none
